According to the RNAGym collection of RNA variant scans (doi:10.1038/s41586-018-0170-7):

B1: tRNA (parent)
chain: GUUCCGUUGGCGUAAUGGUAACGCGUCUCCCUCCUAAGGAGAAGACUGCGGGUUCGAGUCCCGUACGGAACG

Variants of: B1
Assay: yeast fitness, log relative to wild type (ln ratio); higher = fitter; tRNA-Arg(CCU), competitive growth, 37 C, 1 M NaCl
Outline: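 In BY4742 missing the chromosomal gene, a combinatorial tRNA-Arg(CCU) variant library was maintained on a HIS3 centromeric plasmid. Selection ran ~6.5 generations (~26.5 h) in SC-HIS 1M NaCl at 37 °C, following 4 generations in SC-HIS at 30 °C, with three outputs per input and variant counts by 125 bp paired-end Illumina sequencing. Fitness is the natural log of a genotype's generations relative to the wild type's, with generations taken as inverse-variance-weighted, OD-scaled log2 output/input frequency.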

| Variant | yeast fitness (ln) |
| --- | --- |
| AGUCCAUUGGCGUAAUGGUAACGCGUCUCCCUCCUAAGGAGACGACUGCGGGUUCGAGUCCCGUACGGGGUG [G1A U2G G6A A43C A69G A70G C71U] | -0.29 |
| GGUCCGUUGGCGUAAUGGUAACGCGUCUCCCUCCUAAGGAGAAGAUUGCGGGUUCGAGUCCCGUAUGGAUCG [U2G C46U C66U A70U] | -0.00424 |
| GUUCCUUUGGCGUAAUGGUAACGCGUCUCCCUCCUAAGGAGAAGAUUGCGGGUUCGAGUCCCGUAUGGGUUG [G6U C46U C66U A69G A70U C71U] | -0.434 |
| AGUCCUUUGGCGUAAUGGUAACGCGUUUCCCUCCUAAGGAGACGACUGCGGGUUCGAGUCCCGUAUGGAAUG [G1A U2G G6U C27U A43C C66U C71U] | -0.518 |
| GUUCCUUUGGCGUAAUGGUAACGCGUUUCCCUCCUAAGGAGACGAUUGCGGGUUCGAGUCCCGUAAGGGUCG [G6U C27U A43C C46U C66A A69G A70U] | -0.462 |
| GUUCCAUUGGCGUAAUGGUAACGCGUUUCCCUCCUAAGGAGAAGAUUGCGGGUUCGAGUCCCGUAUGGAGUG [G6A C27U C46U C66U A70G C71U] | -0.387 |
| GUUCCUUUGGCGUAAUGGUAACGCGUCUCCCUCCUAAGGAGAAGAUUGCGGGUUCGAGUCCCGUACGGGAUG [G6U C46U A69G C71U] | -0.194 |
| AUUCCUUUGGCGUAAUGGUAACGCGUUUCCCUCCUAAGGAGACGACUGCGGGUUCGAGUCCCGUAUGGAGUG [G1A G6U C27U A43C C66U A70G C71U] | -0.415 |
| AUUCCGUUGGCGUAAUGGUAACGCGUUUCCCUCCUAAGGAGAAGAUUGCGGGUUCGAGUCCCGUAAGGAUCG [G1A C27U C46U C66A A70U] | -0.182 |
| AGUCCGUUGGCGUAAUGGUAACGCGUUUCCCUCCUAAGGAGAAGACUGCGGGUUCGAGUCCCGUACGGAGUG [G1A U2G C27U A70G C71U] | -0.371 |
| GCUCCAUUGGCGUAAUGGUAACGCGUUUCCCUCCUAAGGAGACGACUGCGGGUUCGAGUCCCGUACGGAUCG [U2C G6A C27U A43C A70U] | -0.108 |
| GGUCCAUUGGCGUAAUGGUAACGCGUCUCCCUCCUAAGGAGACGAUUGCGGGUUCGAGUCCCGUAUGGAAUG [U2G G6A A43C C46U C66U C71U] | -0.212 |
| GCUCCGUUGGCGUAAUGGUAACGCGUUUCCCUCCUAAGGAGACGAUUGCGGGUUCGAGUCCCGUAAGGGGCG [U2C C27U A43C C46U C66A A69G A70G] | -0.0542 |
| GGUCCGUUGGCGUAAUGGUAACGCGUCUCCCUCCUAAGGAGACGAUUGCGGGUUCGAGUCCCGUAAGGAUUG [U2G A43C C46U C66A A70U C71U] | -0.193 |
| AGUCCGUUGGCGUAAUGGUAACGCGUCUCCCUCCUAAGGAGACGACUGCGGGUUCGAGUCCCGUAUGGGUUG [G1A U2G A43C C66U A69G A70U C71U] | -0.472 |
| AGUCCUUUGGCGUAAUGGUAACGCGUUUCCCUCCUAAGGAGACGACUGCGGGUUCGAGUCCCGUACGGAAUG [G1A U2G G6U C27U A43C C71U] | -0.329 |
| AGUCCGUUGGCGUAAUGGUAACGCGUCUCCCUCCUAAGGAGACGAUUGCGGGUUCGAGUCCCGUAAGGGAUG [G1A U2G A43C C46U C66A A69G C71U] | -0.335 |
| GGUCCUUUGGCGUAAUGGUAACGCGUUUCCCUCCUAAGGAGACGAUUGCGGGUUCGAGUCCCGUAAGGGGCG [U2G G6U C27U A43C C46U C66A A69G A70G] | -0.187 |
| GCUCCAUUGGCGUAAUGGUAACGCGUCUCCCUCCUAAGGAGACGACUGCGGGUUCGAGUCCCGUACGGAUUG [U2C G6A A43C A70U C71U] | -0.126 |

| Variant | yeast fitness (ln) |
| --- | --- |
| GUUCCAUUGGCGUAAUGGUAACGCGUUUCCCUCCUAAGGAGACGACUGCGGGUUCGAGUCCCGUACGGGAUG [G6A C27U A43C A69G C71U] | -0.353 |
| GUUCCUUUGGCGUAAUGGUAACGCGUCUCCCUCCUAAGGAGACGACUGCGGGUUCGAGUCCCGUAAGGGUCG [G6U A43C C66A A69G A70U] | -0.215 |
| GCUCCUUUGGCGUAAUGGUAACGCGUUUCCCUCCUAAGGAGACGACUGCGGGUUCGAGUCCCGUACGGAACG [U2C G6U C27U A43C] | -0.0819 |
| AGUCCUUUGGCGUAAUGGUAACGCGUUUCCCUCCUAAGGAGAAGACUGCGGGUUCGAGUCCCGUAUGGGUCG [G1A U2G G6U C27U C66U A69G A70U] | -0.307 |
| AGUCCUUUGGCGUAAUGGUAACGCGUCUCCCUCCUAAGGAGACGACUGCGGGUUCGAGUCCCGUACGGGAUG [G1A U2G G6U A43C A69G C71U] | -0.537 |
| GGUCCAUUGGCGUAAUGGUAACGCGUUUCCCUCCUAAGGAGACGAUUGCGGGUUCGAGUCCCGUAAGGGGUG [U2G G6A C27U A43C C46U C66A A69G A70G C71U] | -0.252 |
| AGUCCGUUGGCGUAAUGGUAACGCGUUUCCCUCCUAAGGAGACGAUUGCGGGUUCGAGUCCCGUAAGGAUUG [G1A U2G C27U A43C C46U C66A A70U C71U] | -0.35 |
| GUUCCGUUGGCGUAAUGGUAACGCGUCUCCCUCCUAAGGAGAAGACUGCGGGUUCGAGUCCCGUACGGGGCG [A69G A70G] | -0.0138 |
| GCUCCAUUGGCGUAAUGGUAACGCGUUUCCCUCCUAAGGAGAAGACUGCGGGUUCGAGUCCCGUAAGGGGUG [U2C G6A C27U C66A A69G A70G C71U] | -0.0666 |
| GGUCCUUUGGCGUAAUGGUAACGCGUCUCCCUCCUAAGGAGACGACUGCGGGUUCGAGUCCCGUAUGGAUCG [U2G G6U A43C C66U A70U] | -0.279 |
| ACUCCAUUGGCGUAAUGGUAACGCGUUUCCCUCCUAAGGAGACGAUUGCGGGUUCGAGUCCCGUAUGGAUCG [G1A U2C G6A C27U A43C C46U C66U A70U] | -0.0654 |
| GGUCCUUUGGCGUAAUGGUAACGCGUUUCCCUCCUAAGGAGAAGACUGCGGGUUCGAGUCCCGUAUGGGGUG [U2G G6U C27U C66U A69G A70G C71U] | -0.273 |
| AGUCCGUUGGCGUAAUGGUAACGCGUUUCCCUCCUAAGGAGAAGACUGCGGGUUCGAGUCCCGUACGGAUUG [G1A U2G C27U A70U C71U] | -0.0262 |
| GGUCCUUUGGCGUAAUGGUAACGCGUUUCCCUCCUAAGGAGACGAUUGCGGGUUCGAGUCCCGUAUGGGUCG [U2G G6U C27U A43C C46U C66U A69G A70U] | -0.374 |
| GUUCCUUUGGCGUAAUGGUAACGCGUCUCCCUCCUAAGGAGAAGACUGCGGGUUCGAGUCCCGUACGGAACG [G6U] | -0.0403 |
| GUUCCGUUGGCGUAAUGGUAACGCGUCUCCCUCCUAAGGAGACGACUGCGGGUUCGAGUCCCGUAUGGAGCG [A43C C66U A70G] | -0.0981 |
| GCUCCUUUGGCGUAAUGGUAACGCGUUUCCCUCCUAAGGAGAAGACUGCGGGUUCGAGUCCCGUAAGGGUUG [U2C G6U C27U C66A A69G A70U C71U] | -0.525 |
| ACUCCAUUGGCGUAAUGGUAACGCGUUUCCCUCCUAAGGAGACGACUGCGGGUUCGAGUCCCGUACGGAACG [G1A U2C G6A C27U A43C] | -0.0863 |
